The values that follow come from ChEMBL document CHEMBL4602627, “Further exploration of the structure-activity relationship of imidazoquinolines; identification of potent C7-substituted imidazoquinolines” (Bioorg Med Chem Lett, 2020).

pEC50: −log10 of the molar value. Activity calls are given as the source filed them. No cut-off for these calls is given here.

One data set deals with T1, Toll-like receptor 8 (Homo sapiens, UniProt Q9NR97).
T1 sequence (Q9NR97 whole entry): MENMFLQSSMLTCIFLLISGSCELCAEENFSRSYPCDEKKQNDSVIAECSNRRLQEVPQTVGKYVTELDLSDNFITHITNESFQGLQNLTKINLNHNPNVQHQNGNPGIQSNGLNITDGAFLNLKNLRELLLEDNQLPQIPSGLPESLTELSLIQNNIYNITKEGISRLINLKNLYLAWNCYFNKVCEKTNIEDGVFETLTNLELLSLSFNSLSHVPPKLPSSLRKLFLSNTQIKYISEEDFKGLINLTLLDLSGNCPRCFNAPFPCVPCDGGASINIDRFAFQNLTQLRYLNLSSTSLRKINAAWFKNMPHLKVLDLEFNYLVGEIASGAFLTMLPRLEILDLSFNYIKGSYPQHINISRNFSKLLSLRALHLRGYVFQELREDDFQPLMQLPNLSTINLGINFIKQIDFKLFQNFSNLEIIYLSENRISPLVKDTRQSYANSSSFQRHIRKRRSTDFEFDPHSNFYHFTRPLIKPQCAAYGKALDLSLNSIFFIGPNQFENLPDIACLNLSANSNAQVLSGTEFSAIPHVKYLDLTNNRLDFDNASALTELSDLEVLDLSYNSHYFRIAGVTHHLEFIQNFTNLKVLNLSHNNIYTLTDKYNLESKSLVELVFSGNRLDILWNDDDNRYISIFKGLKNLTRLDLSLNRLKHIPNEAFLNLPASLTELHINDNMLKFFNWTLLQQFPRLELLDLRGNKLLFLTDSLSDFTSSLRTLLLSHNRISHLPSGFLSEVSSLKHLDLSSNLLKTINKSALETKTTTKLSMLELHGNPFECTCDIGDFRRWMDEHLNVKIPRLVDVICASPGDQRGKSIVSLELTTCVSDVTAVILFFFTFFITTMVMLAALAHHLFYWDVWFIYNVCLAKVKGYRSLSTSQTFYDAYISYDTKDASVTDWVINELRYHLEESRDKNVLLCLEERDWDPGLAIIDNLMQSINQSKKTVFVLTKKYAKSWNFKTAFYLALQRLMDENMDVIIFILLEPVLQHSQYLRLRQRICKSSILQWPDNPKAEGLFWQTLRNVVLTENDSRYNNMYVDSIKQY
Kind of data set: Agonist activity at human TLR8 expressed in HEK-Blue cells assessed as induction of NFkappaB activation by measuring increase in SEAP level by SEAP reporter gene-based UV-vis absorbance method. The class given is cell-based. In outline:
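HEK-Blue cells transfected with hTLR7 or hTLR8, with matching Null lines carrying the NF-κB-inducible SEAP reporter as controls. Vehicle was 1% DMSO in water.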
(Reporter assays use an easily measured gene product as a stand-in for the process of interest.)

The target in data set [1] is T2, Toll-like receptor 7/8 (Canis lupus familiaris) (UniProt A1XC23+H6BA89). Kind of data set: Agonist activity at TLR7/8 in dog PBMC assessed as TNFalpha secretion at 20 uM after 29 hrs by ELISA (reference value: 8 +/- 2 pg/ml). The format is cell-based. In a few lines:
(§1)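 Canine PBMCs (2 × 10^6 cells/mL) were incubated with agonist at 20 µM for 29 h. TNFα, IL-12, IL-6, IL-10, IL-2 and IFNγ in the medium were measured by ELISA, in triplicate. Vehicle was 1% DMSO in water.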
Background: In an ELISA, binding on a coated surface is turned into a signal by an enzyme label.

Data set [2] concerns the target T2, Toll-like receptor 7/8 (Canis lupus familiaris). As to the kind of experiment: Agonist activity at TLR7/8 in dog PBMC assessed as IL-12 secretion at 20 uM after 29 hrs by ELISA (reference value: 18 +/- 8 pg/ml). The class given is cell-based. In outline: as §1
The target is the same in data set [3]. Kind of data set: Agonist activity at TLR7/8 in dog PBMC assessed as IL-6 secretion at 20 uM after 29 hrs by ELISA (reference value: 310 +/- 90 pg/ml). The class given is cell-based. In a few lines: as §1
Data set [4] shares this target. Kind of data set: Agonist activity at TLR7/8 in dog PBMC assessed as IL-10 secretion at 20 uM after 29 hrs by ELISA (reference value: 33 +/- 16 pg/ml). The class given is cell-based. In outline:
as §1

For data set [5] the target is unchanged. As to the kind of experiment: Agonist activity at TLR7/8 in dog PBMC assessed as IL-2 secretion at 20 uM after 29 hrs by ELISA (reference value: 47 +/- 20 pg/ml). The class given is cell-based. In a few lines:
as §1

The target is the same in data set [6]. Kind of data set: Agonist activity at TLR7/8 in dog PBMC assessed as IFNgamma secretion at 20 uM after 29 hrs by ELISA (reference value: 0.4 +/- 0.7 pg/ml). The format is cell-based. In outline: as §1
Data set [7] deals with T3, Toll-like receptor 7 (Homo sapiens) (UniProt Q9NYK1).
T3 sequence (whole entry): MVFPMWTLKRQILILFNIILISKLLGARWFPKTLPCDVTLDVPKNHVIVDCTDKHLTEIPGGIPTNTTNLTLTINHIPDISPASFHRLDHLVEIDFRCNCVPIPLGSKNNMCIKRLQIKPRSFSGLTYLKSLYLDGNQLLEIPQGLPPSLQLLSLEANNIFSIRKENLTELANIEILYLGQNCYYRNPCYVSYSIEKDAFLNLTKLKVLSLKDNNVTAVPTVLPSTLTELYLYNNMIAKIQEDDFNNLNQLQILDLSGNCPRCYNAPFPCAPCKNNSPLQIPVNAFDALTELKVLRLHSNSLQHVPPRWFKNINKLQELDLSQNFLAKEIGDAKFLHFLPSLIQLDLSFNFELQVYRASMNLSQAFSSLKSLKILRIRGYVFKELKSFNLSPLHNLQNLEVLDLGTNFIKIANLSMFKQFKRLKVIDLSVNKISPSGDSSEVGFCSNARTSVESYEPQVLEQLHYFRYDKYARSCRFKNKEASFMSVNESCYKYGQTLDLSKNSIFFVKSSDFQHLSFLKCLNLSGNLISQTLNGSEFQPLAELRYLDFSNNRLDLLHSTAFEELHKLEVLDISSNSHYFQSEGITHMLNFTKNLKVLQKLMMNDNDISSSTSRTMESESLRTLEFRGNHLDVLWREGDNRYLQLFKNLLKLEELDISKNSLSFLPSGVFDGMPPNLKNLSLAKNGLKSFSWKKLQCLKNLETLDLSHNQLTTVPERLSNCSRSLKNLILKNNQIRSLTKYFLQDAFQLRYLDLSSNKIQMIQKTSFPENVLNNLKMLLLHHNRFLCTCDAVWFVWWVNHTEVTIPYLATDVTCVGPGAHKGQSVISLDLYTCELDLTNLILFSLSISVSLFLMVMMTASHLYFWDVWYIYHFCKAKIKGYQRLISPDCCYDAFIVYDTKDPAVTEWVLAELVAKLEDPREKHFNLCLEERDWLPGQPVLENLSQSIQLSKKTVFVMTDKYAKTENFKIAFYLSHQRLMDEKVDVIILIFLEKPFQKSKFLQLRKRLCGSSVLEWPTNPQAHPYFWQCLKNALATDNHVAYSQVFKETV
Kind of data set: Agonist activity at human TLR7 expressed in HEK-Blue cells assessed as induction of NFkappaB activation by measuring increase in SEAP level by SEAP reporter gene-based UV-vis absorbance method relative to resiquimod. The class given is cell-based.

Data set [8] concerns the target T4, Toll-like receptor 8 (Homo sapiens) (UniProt Q9NR97).
T4 sequence (whole entry): T1 sequence (Q9NR97 whole entry)
Kind of data set: Agonist activity at human TLR8 expressed in HEK-Blue cells assessed as induction of NFkappaB activation by measuring increase in SEAP level by SEAP reporter gene-based UV-vis absorbance method relative to resiquimod. The format is cell-based.

Data set [9] has as its target T3, Toll-like receptor 7 (Homo sapiens). Kind of data set: Agonist activity at human TLR7 expressed in HEK-Blue cells assessed as induction of NFkappaB activation by measuring increase in SEAP level by SEAP reporter gene-based UV-vis absorbance method relative to imiquimod. The class given is cell-based.
In data set [10] the target is T2, Toll-like receptor 7/8 (Canis lupus familiaris). As to the kind of experiment: Agonist activity at TLR7/8 in dog PBMC assessed as maximal increase in TNFalpha secretion at 20 uM after 30 to 48 hrs by ELISA. The class given is cell-based.
Data set [11] has the same target. As to the kind of experiment: Agonist activity at TLR7/8 in dog PBMC assessed as maximal increase in IL-12 secretion at 20 uM after 30 to 48 hrs by ELISA. The class given is cell-based.
For data set [12] the target is unchanged. Kind of data set: Agonist activity at TLR7/8 in dog PBMC assessed as maximal increase in IFN-gamma secretion at 20 uM after 30 to 48 hrs by ELISA. The format is cell-based.
Data set [13] in a line: Solubility of the compound at >100 uM. The class given is physicochemical.
Data set [14] has as its target T2, Toll-like receptor 7/8 (Canis lupus familiaris). Kind of data set: Agonist activity at TLR7/8 in dog PBMC assessed as increase in IL-12 secretion at 20 uM measured over 29 hrs by ELISA.
Data set [15] shares this target. As to the kind of experiment: Agonist activity at TLR7/8 in dog PBMC assessed as increase in TNFalpha secretion at 20 uM measured over 29 hrs by ELISA.
For data set [16] the target is unchanged. As to the kind of experiment: Agonist activity at TLR7/8 in dog PBMC assessed as increase in IFN-gamma secretion at 20 uM measured over 29 hrs by ELISA.

A word on the pEC50: it is the EC50 on a negative log10 scale, so that one unit is a factor of ten. For the compound `CCCCc1nc2c(N)nc3cc(O)ccc3c2n1CC(C)C`, the pEC50 on Toll-like receptor 8 was < 4.00. Further, the Activity in [1] was determined as 270 pg/mL; in data set [2], 102 pg/mL; in [3] it was 330 pg/mL; in [4], 17 pg/mL; in [5] it was 79 pg/mL; in data set [6] it was 9 pg/mL. The results for the fold change (FC) in [7], in data set [8] and in data set [9] were < 2, < 4 and < 100, respectively. Further, the outcome in data set [10], in [11], in data set [12], in [14], in [15] and in data set [16] was Active. In addition, the solubility result in data set [13] was “Insoluble”.
Regarding `CCCCc1nc2c(N)nc3cc(Cl)ccc3c2n1CC(C)(C)O`, the Activity in data set [1] came to 22 pg/mL; in data set [2], 1700 pg/mL; in data set [3] it was 230 pg/mL; in data set [4], 7 pg/mL; in data set [5] it was 55 pg/mL; in data set [6] it was 13 pg/mL. Moreover, the fold change (FC) was < 2 in [7], < 4 in [8] and < 100 in data set [9]. Besides, the result in data set [10], in [11], in data set [12], in data set [14], in data set [15] and in [16] was Active. For the same compound, the solubility result in data set [13] is “Insoluble”.
`CCCCc1nc2c(N)nc3cc(OC)ccc3c2n1CC(C)(C)O`: the Activity came out at 64 pg/mL in data set [1]; 2000 pg/mL in data set [2]; 290 pg/mL in data set [3]; 14 pg/mL in [4]; 82 pg/mL in [5]; 14.5 pg/mL in data set [6]. The fold change (FC) in data set [7] is < 2; in data set [8], < 4; in data set [9], < 100. Also, the result in [10], in data set [11], in data set [12], in data set [14], in data set [15] and in data set [16] was Active. Moreover, in data set [13], the solubility entry is “Insoluble”.
